The text below walks through data of ChEMBL document CHEMBL3098086, “Synthesis and biological evaluation of α-triazolyl chalcones as a new type of potential antimicrobial agents and their interaction with calf thymus DNA and human serum albumin” (Eur J Med Chem, 2014).

Values after ≈ are worked out from the molar mass of the structure shown.

In one assay the test system is Candida. Put plainly: Antifungal activity against Candida mycoderma ATCC 96918 after 24 hrs by micro broth dilution method. The assay is classed as functional. The conditions noted are these: ATCC 96918, 24 h. The method, boiled down:
(§1)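 Fungi: C. albicans ATCC 76615 and C. mycoderma ATCC 96918. MICs by two-fold broth microdilution in 96-well plates per NCCLS. Fluconazole served as positive control.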

For a further assay, the system named is Candida albicans. Put plainly: Antifungal activity against Candida albicans ATCC 76615 after 24 hrs by micro broth dilution method. The assay is classed as functional. The conditions noted are these: ATCC 76615, 24 h. Summed up:
as §1

Another assay relates to Bacillus. Kind of assay: Antibacterial activity against Bacillus proteus ATCC 13315 after 24 hrs by twofold serial dilution method. The assay is classed as functional. The note with it: ATCC 13315, 24 h. Summed up: (§2)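 Bacterial strains: S. aureus ATCC 25923, B. subtilis ATCC 21216, M. luteus ATCC 4698, E. coli JM109, P. aeruginosa ATCC 27853, B. proteus ATCC 13315. MICs by two-fold broth microdilution in 96-well plates per NCCLS. Chloromycin and Norfloxacin served as positive controls.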

For another assay, the system named is Pseudomonas aeruginosa. Put plainly: Antibacterial activity against Pseudomonas aeruginosa ATCC 27853 after 24 hrs by twofold serial dilution method. The assay is classed as functional. The note with it: ATCC 27853, 24 h. The method, boiled down: as §2
In another assay the test system is Escherichia coli. Kind of assay: Antibacterial activity against Escherichia coli JM109 after 24 hrs by twofold serial dilution method. The assay is classed as functional. The conditions noted are these: JM109, 24 h. The method, boiled down:
as §2

The test system of another assay is Salmonella typhi. Kind of assay: Antibacterial activity against Bacillus typhi after 24 hrs by twofold serial dilution method. The assay is classed as functional, Salmonella enterica subsp. enterica serovar Typhi. The note with it: Salmonella enterica. Summed up: (§3)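 Two-fold broth microdilution per NCCLS recommendations. The MIC was read as the minimum inhibitory concentration. Chloromycin and Norfloxacin served as positive controls. Strains were Bacillus typhi (Gram-negative panel) and methicillin-resistant S. aureus N315.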

The subject of a further assay is Micrococcus luteus. Put plainly: Antibacterial activity against Micrococcus luteus ATCC 4698 after 24 hrs by twofold serial dilution method. The assay is classed as functional. The conditions noted are these: ATCC 4698, 24 h. Summed up:
as §2

The subject of another assay is Bacillus subtilis. Kind of assay: Antibacterial activity against Bacillus subtilis ATCC 21216 after 24 hrs by twofold serial dilution method. The assay is classed as functional. The note with it: ATCC 21216, 24 h. Summed up:
as §2

The test system of assay [1] is Staphylococcus aureus. Put plainly: Antibacterial activity against Staphylococcus aureus ATCC 25923 after 24 hrs by twofold serial dilution method. The assay is classed as functional. The conditions noted are these: ATCC 25923, 24 h. The method, boiled down: as §2
In assay [2] the test system is Staphylococcus aureus. Put plainly: Antibacterial activity against methicillin-resistant staphylococcus aureus N315 after 24 hrs by twofold serial dilution method. The assay is classed as functional. The conditions noted are these: N315, 24 h. The method, boiled down:
as §3

For the compound `Cc1ccc(/C=C(/C(=O)c2ccc(F)cc2F)n2cncn2)cc1`, the MIC is 16 µg/mL (≈ 49.2 µM) with Candida; 16 µg/mL (≈ 49.2 µM) with Candida albicans; 64 µg/mL (≈ 197 µM) in the assay on Bacillus; 16 µg/mL (≈ 49.2 µM) against Pseudomonas aeruginosa; 32 µg/mL (≈ 98.4 µM) in the assay on Escherichia coli; 64 µg/mL (≈ 197 µM) in the assay on Salmonella typhi. For the same compound, the minimum inhibitory concentration (MIC) in the assay on Micrococcus luteus stood at 64 µg/mL (≈ 197 µM); in the assay on Bacillus subtilis, 64 µg/mL (≈ 197 µM); in the assay with Staphylococcus aureus [1], 32 µg/mL (≈ 98.4 µM); against Staphylococcus aureus [2], 32 µg/mL (≈ 98.4 µM).

Regarding `O=C(/C(=C/c1ccccc1)n1cncn1)c1ccc(F)cc1N1CCCC1`, the MIC was found to be 256 µg/mL (≈ 706 µM) against Candida; 32 µg/mL (≈ 88.3 µM) with Candida albicans; 16 µg/mL (≈ 44.1 µM) against Bacillus; 16 µg/mL (≈ 44.1 µM) against Pseudomonas aeruginosa; 8 µg/mL (≈ 22.1 µM) in the assay on Escherichia coli; 4 µg/mL (≈ 11 µM) against Salmonella typhi. The MIC against Micrococcus luteus turned out to be 16 µg/mL (≈ 44.1 µM); in the assay with Bacillus subtilis, 8 µg/mL (≈ 22.1 µM); in the assay on Staphylococcus aureus [1] it was 16 µg/mL (≈ 44.1 µM); against Staphylococcus aureus [2], 16 µg/mL (≈ 44.1 µM).

For `COc1ccc(/C=C(/C(=O)c2ccc(F)cc2F)n2cncn2)cc1`, the minimal inhibitory concentration (MIC) is 32 µg/mL (≈ 93.8 µM) against Candida; 16 µg/mL (≈ 46.9 µM) in the assay on Candida albicans; 8 µg/mL (≈ 23.4 µM) against Bacillus; 16 µg/mL (≈ 46.9 µM) against Pseudomonas aeruginosa; 16 µg/mL (≈ 46.9 µM) with Escherichia coli; 32 µg/mL (≈ 93.8 µM) in the assay with Salmonella typhi. The MIC against Micrococcus luteus turned out to be 16 µg/mL (≈ 46.9 µM); against Bacillus subtilis, 8 µg/mL (≈ 23.4 µM); against Staphylococcus aureus [1] it was 8 µg/mL (≈ 23.4 µM); in the assay on Staphylococcus aureus [2], 4 µg/mL (≈ 11.7 µM).

For the compound `Cc1ccc(C(=O)/C(=C/c2ccccc2)n2cncn2)c(C)c1`, the minimum inhibitory concentration (MIC) in the assay on Candida was 256 µg/mL (≈ 844 µM); with Candida albicans it was 128 µg/mL (≈ 422 µM); against Bacillus, 128 µg/mL (≈ 422 µM); against Pseudomonas aeruginosa it was 256 µg/mL (≈ 844 µM); in the assay on Escherichia coli it was 256 µg/mL (≈ 844 µM); with Salmonella typhi it was 128 µg/mL (≈ 422 µM). The minimal inhibitory concentration (MIC) stood at 256 µg/mL (≈ 844 µM) with Micrococcus luteus, 128 µg/mL (≈ 422 µM) against Bacillus subtilis, 128 µg/mL (≈ 422 µM) with Staphylococcus aureus [1] and 64 µg/mL (≈ 211 µM) against Staphylococcus aureus [2].

In the case of `OC(Cn1cncn1)(Cn1cncn1)c1ccc(F)cc1F` [FLUCONAZOLE], the minimal inhibitory concentration (MIC) was 4 µg/mL (≈ 13.1 µM) in the assay with Candida and 1 µg/mL (≈ 3.27 µM) with Candida albicans.

Consider `Cc1ccc(C(=O)/C(=C/c2ccccc2)n2cncn2)cc1C`, for which the MIC was found to be 256 µg/mL (≈ 844 µM) against Candida; 16 µg/mL (≈ 52.7 µM) in the assay with Candida albicans; 128 µg/mL (≈ 422 µM) in the assay with Bacillus; 128 µg/mL (≈ 422 µM) with Pseudomonas aeruginosa; 16 µg/mL (≈ 52.7 µM) with Escherichia coli; 128 µg/mL (≈ 422 µM) against Salmonella typhi. Moreover, the minimal inhibitory concentration (MIC) against Micrococcus luteus is 128 µg/mL (≈ 422 µM); against Bacillus subtilis, 64 µg/mL (≈ 211 µM); in the assay on Staphylococcus aureus [1], 256 µg/mL (≈ 844 µM); with Staphylococcus aureus [2], 256 µg/mL (≈ 844 µM).

For the compound `CN(C)c1ccc(/C=C(/C(=O)c2ccc(F)cc2F)n2cncn2)cc1`, the MIC stood at 64 µg/mL (≈ 181 µM) with Candida; 16 µg/mL (≈ 45.2 µM) against Candida albicans; 64 µg/mL (≈ 181 µM) against Bacillus; 256 µg/mL (≈ 722 µM) with Pseudomonas aeruginosa; 128 µg/mL (≈ 361 µM) in the assay with Escherichia coli; 64 µg/mL (≈ 181 µM) with Salmonella typhi. The minimal inhibitory concentration (MIC) in the assay on Micrococcus luteus turned out to be 64 µg/mL (≈ 181 µM); in the assay on Bacillus subtilis it was 64 µg/mL (≈ 181 µM); against Staphylococcus aureus [1], 64 µg/mL (≈ 181 µM); against Staphylococcus aureus [2], 32 µg/mL (≈ 90.3 µM).

As for `O=C(/C(=C/c1ccccc1)n1cncn1)c1ccc(F)cc1N1CCOCC1`, the minimal inhibitory concentration (MIC) was 32 µg/mL (≈ 84.6 µM) in the assay with Candida; 128 µg/mL (≈ 338 µM) against Candida albicans; 32 µg/mL (≈ 84.6 µM) against Bacillus; 64 µg/mL (≈ 169 µM) in the assay on Pseudomonas aeruginosa; 16 µg/mL (≈ 42.3 µM) in the assay on Escherichia coli; 32 µg/mL (≈ 84.6 µM) against Salmonella typhi. Besides, the MIC amounted to 64 µg/mL (≈ 169 µM) against Micrococcus luteus, 32 µg/mL (≈ 84.6 µM) in the assay on Bacillus subtilis, 32 µg/mL (≈ 84.6 µM) against Staphylococcus aureus [1] and 128 µg/mL (≈ 338 µM) against Staphylococcus aureus [2].

In the case of `O=C(/C(=C/c1ccccc1)n1cncn1)c1ccc(N2CCCCC2)cc1N1CCCCC1`, the minimum inhibitory concentration (MIC) in the assay on Candida was 16 µg/mL (≈ 36.2 µM); against Candida albicans it was 16 µg/mL (≈ 36.2 µM); in the assay on Bacillus, 64 µg/mL (≈ 145 µM); against Pseudomonas aeruginosa, 128 µg/mL (≈ 290 µM); in the assay on Escherichia coli, 64 µg/mL (≈ 145 µM); against Salmonella typhi it was 32 µg/mL (≈ 72.5 µM). The minimum inhibitory concentration (MIC) was 64 µg/mL (≈ 145 µM) with Micrococcus luteus, 32 µg/mL (≈ 72.5 µM) in the assay with Bacillus subtilis, 16 µg/mL (≈ 36.2 µM) in the assay on Staphylococcus aureus [1] and 32 µg/mL (≈ 72.5 µM) with Staphylococcus aureus [2].
